Assay outcomes as filed in PubChem BioAssay.
Rows were chosen to be rich in hits. Some 1.9% of all compounds tested hit in one or more screens of this group.
LEDGF integ inh: blocks HIV-1 LEDGF/p75-dependent DNA integration; inhibition, % at 3.7 µM; TR-FRET IN-LEDGF/p75 DNA integration, Eu/Cy5; AID 743269; 0.64% of 370,000 active;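 active = inhibition above the screen-wide mean plus 3 SD, cut at about 13% in these data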;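 note: signal is the Cy5 over europium emission ratio at 671 and 618 nm; 0% = plate median of compound wells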
MBD2 DNA inh: inhibitors of human MBD2 binding to methylated oligonucleotide; Q9UBB5; TR-FRET; inhibition, % at 4.4 µM; 0.31% of 370,000 active; AID 686964; in the data active = inhibition above about 13%
Rin1-Abl PPI inh: human Rin1-Abl interaction inhibition; TR-FRET Rin1/Abl binding, biochemical; inhibition, % at 7.35 µM; 0.4% of 360,000 active; in the data active = inhibition above about 5%, passing the limit was not always enough
TDP2 inh: TDP2 (human) inhibition, absorbance primary screen; O95551; recombinant TDP2, T5PNP hydrolysis, p-nitrophenol absorbance 415 nm; inhibition, % at 12.8 µM; 0.34% of 370,000 active;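 active = inhibition above the mean of all tested compounds plus 3 SD, set per campaign, cut at about 25% in these data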;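 note: 0% = DMSO with enzyme and 100% = buffer with substrate but no TDP2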
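System – recombinant human TDP2 · Amount – 120 nM TDP2 per well · Buffer or medium – Mg2+-containing Tris-HCl buffer, pH 7.5 · Reagent – T5PNP substrate, 5 mM · Dosing – 12.8 µM single point, 1% DMSO · Incubation – 2 h at 37 °C · Measured by – epi absorbance · Read-out basis – percent inhibition · Benchmarks – high control without enzyme, low control DMSO plus TDP2 · Repeats – singlicate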
UHRF1 binding: UHRF1 methyl-DNA binding inhibition | inhibition, % at 4.4 µM | AID 687016 | 0.75% of 370,000 active | UHRF1 binding to methylated oligo, TR-FRET; in the data active = inhibition above about 21%;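 note: UHRF1 SRA domain binding a hemimethylated CpG hairpin DNA probe; 0% = median of test compound wells and 100% = reference inhibitor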
Target sequence (Q96T88 whole entry, looked up, the tested form may be a part): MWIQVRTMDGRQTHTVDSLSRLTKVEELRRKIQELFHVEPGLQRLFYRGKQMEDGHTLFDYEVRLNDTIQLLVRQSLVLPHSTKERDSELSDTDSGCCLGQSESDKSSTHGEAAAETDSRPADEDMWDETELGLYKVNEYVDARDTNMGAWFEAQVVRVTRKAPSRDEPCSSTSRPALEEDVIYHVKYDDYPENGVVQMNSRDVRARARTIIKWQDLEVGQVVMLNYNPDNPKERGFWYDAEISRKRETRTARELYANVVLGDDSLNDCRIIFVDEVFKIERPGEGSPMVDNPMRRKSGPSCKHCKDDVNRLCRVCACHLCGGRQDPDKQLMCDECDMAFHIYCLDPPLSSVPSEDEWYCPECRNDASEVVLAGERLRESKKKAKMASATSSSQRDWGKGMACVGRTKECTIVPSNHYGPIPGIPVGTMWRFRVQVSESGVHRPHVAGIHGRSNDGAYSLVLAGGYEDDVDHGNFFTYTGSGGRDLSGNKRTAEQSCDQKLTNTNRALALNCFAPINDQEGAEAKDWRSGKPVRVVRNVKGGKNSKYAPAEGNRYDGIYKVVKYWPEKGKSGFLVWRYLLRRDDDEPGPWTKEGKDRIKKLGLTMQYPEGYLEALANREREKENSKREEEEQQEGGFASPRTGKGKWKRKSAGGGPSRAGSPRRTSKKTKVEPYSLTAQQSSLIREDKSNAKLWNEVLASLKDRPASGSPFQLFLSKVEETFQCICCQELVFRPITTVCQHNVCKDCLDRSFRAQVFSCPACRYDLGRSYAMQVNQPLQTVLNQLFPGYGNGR
Rin1-Abl confirm: confirmation of inhibitors of human Rin1-Abl interaction; inhibition, % at 7.35 µM; 49% of 1,300 active; shares compounds with Rin1-Abl PPI inh; TR-FRET Rin1-Abl binding, purified proteins; AID 602124
GFP quench: counter-screen for Rin1-Abl inhibitors: GFP fluorescence quenchers; shares compounds with Rin1-Abl PPI inh; inhibitors/quenchers counterscreen; inhibition, % at 6.75 µM; 8.5% of 1,300 active;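 note: ABL1-eGFP fusion protein alone without its partner RIN1-SBP; 0% = protein with vehicle and 100% = wells lacking protein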
GFP quench DR: GFP fluorescence interference dose response; shares compounds with Rin1-Abl PPI inh; GFP fluorescence interference/quenching counterscreen; IC50, µM; 230 tested, under 10 active; call rule not given here;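 note: ABL1-eGFP fusion protein alone without its RIN1 binding partner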
* = called active by the depositor; x = no result shown. Cut-off read from the data, not from the text of the source, unless noted: active = inhibition above about 6.5%; inactive = the rest.

SMILES	LEDGF integ inh	MBD2 DNA inh	Rin1-Abl PPI inh	TDP2 inh	UHRF1 binding	Rin1-Abl confirm	GFP quench	others
COc1ccc(CCNC(=O)CSc2nc3[nH]ncc3c(=O)n2-c2ccccc2Br)cc1OC	-1	1	8.2*	2	-3	8.6*	-4
CC1(c2nnc(-c3ccc(Cl)cc3)o2)CC(c2ccc([N+](=O)[O-])cc2)=NO1 (configuration not stated)	-1	2	-1	-7	1	x	x
O=C(c1ccc2c(c1)OCO2)N1CCN(c2ncccn2)CC1	-3	-2	5.3*	5	2	-1	-3
Cc1cc(C(=O)O[C@H]2CCC[C@]3(C(=O)N(Cc4ccccc4)c4ccccc43)[C@H]2NC(=O)CCc2ccccc2)no1	0	3	x	-2	0	x	x
CC1(c2nnc(-c3ccncc3)o2)CC(c2ccc([N+](=O)[O-])cc2)=NO1 (configuration not stated)	-1	5	18*	-2	3	21*	0
O=C(CCS(=O)(=O)c1ccc(Br)cc1)N1CCN(c2ccccc2Cl)CC1	-3	-1	9.0*	-12	-1	-1	0
CN(C)c1ncnc2c1ncn2[C@H]1CN(Cc2ccc(-c3ccccc3)cc2)C[C@@H](CO)O1	5	-2	20*	-2	-2	15*	-2
CN1CCN(C(=O)c2cccc(-c3cc(O)c4ncccc4c3)c2)CC1	-5	3	26*	-9	-7	33*	7.4*
Cn1c(COc2ccccc2)nnc1SCC(=O)Nc1ccc(S(=O)(=O)Nc2nccs2)cc1	0	1	x	15	1	x	x
CC(=O)c1sc(NC(=O)c2ccc(Cn3cc(Br)cn3)o2)nc1C	-4	1	-5	-1	3	x	x
CC(C)(C)CSc1nnc(-c2cccnc2)n1Cc1ccccc1	-3	-4	x	2	-1	x	x
Cc1ccc(Nc2nc(N)nc(CSc3nnc(-c4ccncc4)o3)n2)cc1	4	-1	9.6*	8	-1	10*	0
CCC(C)NC(=O)CSc1nnc(-c2cc(OC)c(OC)c(OC)c2)o1 (configuration not stated)	7	-3	x	-4	-2	x	x
CC1(C)CCN2CCC(C)(C)c3c(O)ccc1c32	0	-2	7.6*	-6	-5	2	1
OC[C@@H]1CN(Cc2ccccc2)C[C@H](n2cnc3c(NC4CC4)ncnc32)O1	-3	0	2	-3	0	x	x
CC1=CC(C)(C)[N+](C)(C)c2ccc(C)cc21	1	3	10*	5	5	-1	0
CCCNC(=O)Nc1ccc2c(c1)C(=O)N(C)[C@H]1CC[C@@H](CC(=O)OC)O[C@H]1CO2	1	-1	x	-1	-1	x	x
CC1(c2nnc(-c3ccccc3)o2)CC(c2c(Cl)cccc2Cl)=NO1 (configuration not stated)	-4	3	0	2	-4	x	x
CCCCC(=O)Nc1ccc(C(=O)NCC2COc3ccccc3O2)cc1 (configuration not stated)	4	0	x	2	-5	x	x
COC(=O)C1=C(C)N(Cc2ccc(C(F)(F)F)cc2)C(=NCc2ccc3c(c2)OCO3)NC1c1cccc(Cl)c1 (configuration not stated)	-1	2	x	-7	-3	x	x
OCCNc1ncnc2c1ncn2[C@H]1CN(Cc2ccc(Cl)cc2)C[C@@H](CO)O1	3	2	7.2*	4	0	5	0
O=C(O)c1cc(N2N=C(C(F)(F)F)/C(=C/C=C/c3ccco3)C2=O)ccc1Cl	82*	108*	12*	12	97*	4	26*
CCOC(=O)CCCCCC(=O)Nc1ccc2c(c1)C(=O)N([C@H](C)CO)C[C@H](C)[C@@H](CN(C)S(C)(=O)=O)OCCCC[C@@H](C)O2	-4	-5	10*	3	-1	14*	-1
c1cc2ccn(CC3CC3)c2cc1-c1ccc2ccn(CC3CC3)c2c1	7	-8	x	3	-5	x	x
CC1=CC(C)(C)N(S(=O)(=O)c2ccc(C)cc2)c2ccc(C)cc21	0	-5	-4	-22	1	x	x
